{
  "source": "the RNAGym collection of RNA variant scans (doi:10.1038/s41586-018-0170-7)",
  "parents": {"B1": {"name": "tRNA (parent)", "chain": "GUUCCGUUGGCGUAAUGGUAACGCGUCUCCCUCCUAAGGAGAAGACUGCGGGUUCGAGUCCCGUACGGAACG"}},
  "data": [
    {"variants_of": "B1", "assay": "yeast fitness, log relative to wild type (ln ratio); higher = fitter; tRNA-Arg(CCU), competitive growth, 37 C, 1 M NaCl", "outline": "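BY4742 cells without the chromosomal tRNA-Arg(CCU) gene carried a combinatorial variant library on a HIS3 centromeric plasmid, from two independent transformations. After 4 generations in SC-HIS at 30 °C, pools spent ~6.5 generations (~26.5 h) in SC-HIS 1M NaCl at 37 °C, giving three outputs per input, and 125 bp paired-end Illumina reads counted the variants. Fitness is the natural log of each genotype's generations over the wild type's, with generations taken as OD-scaled log2 output/input frequency weighted by inverse variance across replicates.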", "values": [
      {"variant": "G6U A70U C71U", "yeast fitness (ln)": -0.14},
      {"variant": "G6A C27U A43C C66A A70G C71U", "yeast fitness (ln)": -0.325},
      {"variant": "G6A A69G", "yeast fitness (ln)": -0.0982},
      {"variant": "G6U C27U A43C A69G A70U", "yeast fitness (ln)": -0.391},
      {"variant": "G6U C27U A43C A69G A70G", "yeast fitness (ln)": -0.401},
      {"variant": "G6U C27U A43C A70G", "yeast fitness (ln)": -0.282},
      {"variant": "G6U C27U A43C A70U", "yeast fitness (ln)": -0.309},
      {"variant": "G6U A43C C46U C66A A69G A70U", "yeast fitness (ln)": -0.113},
      {"variant": "G6U A43C C46U C66A A69G A70G", "yeast fitness (ln)": -0.147},
      {"variant": "G6U A43C C46U C66A A69G", "yeast fitness (ln)": 0.0709},
      {"variant": "G6A C27U A43C C66A A70U C71U", "yeast fitness (ln)": -0.37},
      {"variant": "G6A C27U A69G A70G C71U", "yeast fitness (ln)": -0.265},
      {"variant": "G6U A43C A69G A70U", "yeast fitness (ln)": -0.371},
      {"variant": "G6U A43C A69G A70G", "yeast fitness (ln)": -0.371},
      {"variant": "G6A C27U C46U A70U C71U", "yeast fitness (ln)": -0.218},
      {"variant": "G6A C66U A69G A70U C71U", "yeast fitness (ln)": -0.447},
      {"variant": "G6A C27U A43C C46U C71U", "yeast fitness (ln)": -0.176},
      {"variant": "G6A A43C C46U C71U", "yeast fitness (ln)": -0.117},
      {"variant": "G6U A43C C46U A69G", "yeast fitness (ln)": -0.176},
      {"variant": "G6A C27U A69G A70U", "yeast fitness (ln)": -0.243},
      {"variant": "G6A C27U A69G A70G", "yeast fitness (ln)": -0.12},
      {"variant": "G6A A43C C66A A69G A70G C71U", "yeast fitness (ln)": -0.261},
      {"variant": "G6U A43C", "yeast fitness (ln)": -0.132},
      {"variant": "G6U A43C C46U C66U A69G C71U", "yeast fitness (ln)": -0.321},
      {"variant": "G6U C27U A43C C46U C66U A69G A70G", "yeast fitness (ln)": -0.396},
      {"variant": "G6U C27U A43C C46U C66U A69G A70U", "yeast fitness (ln)": -0.416},
      {"variant": "G6A C27U A43C C71U", "yeast fitness (ln)": -0.184},
      {"variant": "G6A C27U C46U C66U A69G A70U C71U", "yeast fitness (ln)": -0.302},
      {"variant": "G6U C27U", "yeast fitness (ln)": -0.111},
      {"variant": "G6U A43C C46U", "yeast fitness (ln)": -0.193},
      {"variant": "G6A A43C C66A A70G C71U", "yeast fitness (ln)": -0.275},
      {"variant": "G6A C27U C66U A70G C71U", "yeast fitness (ln)": -0.249},
      {"variant": "G6U A43C C71U", "yeast fitness (ln)": -0.253},
      {"variant": "G6A C27U A43C C46U C66A C71U", "yeast fitness (ln)": -0.328},
      {"variant": "G6A C27U A43C C46U A69G A70G", "yeast fitness (ln)": -0.237},
      {"variant": "G6A C27U A43C C46U A69G A70U", "yeast fitness (ln)": -0.16},
      {"variant": "G6U C27U A43C A70G C71U", "yeast fitness (ln)": -0.348},
      {"variant": "G6A C27U C46U A70U", "yeast fitness (ln)": -0.144},
      {"variant": "G6A C27U C46U A70G", "yeast fitness (ln)": -0.132},
      {"variant": "G6A C27U A43C C46U C66U A69G A70G C71U", "yeast fitness (ln)": -0.28},
      {"variant": "G6A C27U A43C C46U A70G", "yeast fitness (ln)": -0.128},
      {"variant": "G6A C27U A43C C46U A70U", "yeast fitness (ln)": -0.139},
      {"variant": "G6U A43C C46U C66A A70G C71U", "yeast fitness (ln)": -0.227},
      {"variant": "G6A C27U A43C C66A A69G A70U C71U", "yeast fitness (ln)": -0.54},
      {"variant": "G6A C46U C66A A69G A70U", "yeast fitness (ln)": -0.178},
      {"variant": "G6A C46U C66A A69G A70G", "yeast fitness (ln)": -0.148},
      {"variant": "G6A C27U A43C C66U A69G C71U", "yeast fitness (ln)": -0.368},
      {"variant": "G6A A43C C46U C66U A70G C71U", "yeast fitness (ln)": -0.144},
      {"variant": "G6A C66U A70G", "yeast fitness (ln)": -0.00631},
      {"variant": "G6A C66U A70U", "yeast fitness (ln)": -0.0184},
      {"variant": "G6U A43C C66A A70G", "yeast fitness (ln)": -0.0733},
      {"variant": "G6U A43C C66A A70U", "yeast fitness (ln)": -0.307},
      {"variant": "G6A C66A A70G", "yeast fitness (ln)": -0.0871},
      {"variant": "G6A C66A A70U", "yeast fitness (ln)": -0.158},
      {"variant": "G6A C46U C66U A69G A70G C71U", "yeast fitness (ln)": -0.581},
      {"variant": "G6U A43C C46U A70G C71U", "yeast fitness (ln)": -0.256},
      {"variant": "G6A C27U A43C C66U", "yeast fitness (ln)": -0.0646},
      {"variant": "G6A A69G A70G C71U", "yeast fitness (ln)": -0.263},
      {"variant": "G6A C27U A43C A70U C71U", "yeast fitness (ln)": -0.322},
      {"variant": "G6A C27U C46U C66A A70U C71U", "yeast fitness (ln)": -0.234},
      {"variant": "G6A C27U A43C C46U A69G A70U C71U", "yeast fitness (ln)": -0.441},
      {"variant": "G6U A43C C66U", "yeast fitness (ln)": -0.23},
      {"variant": "G6U A43C C66A", "yeast fitness (ln)": -0.0198},
      {"variant": "G6A C27U A43C C66A A69G A70G C71U", "yeast fitness (ln)": -0.262},
      {"variant": "G6A A70U C71U", "yeast fitness (ln)": -0.14},
      {"variant": "G6A C66U C71U", "yeast fitness (ln)": -0.0335},
      {"variant": "G6A C27U A43C A70G C71U", "yeast fitness (ln)": -0.304},
      {"variant": "G6A C27U A43C C46U A69G C71U", "yeast fitness (ln)": -0.344},
      {"variant": "G6A C27U C46U C66U A70G C71U", "yeast fitness (ln)": -0.387},
      {"variant": "G6A C66A A69G A70G", "yeast fitness (ln)": -0.159},
      {"variant": "G6U A43C A70U C71U", "yeast fitness (ln)": -0.287},
      {"variant": "G6A C27U A69G C71U", "yeast fitness (ln)": -0.243},
      {"variant": "G6A C27U", "yeast fitness (ln)": -0.0758},
      {"variant": "G6A C27U C46U A69G C71U", "yeast fitness (ln)": -0.252},
      {"variant": "G6A A43C C66U A70U C71U", "yeast fitness (ln)": -0.384},
      {"variant": "G6A C27U A43C A70U", "yeast fitness (ln)": -0.263},
      {"variant": "G6A C27U A43C A70G", "yeast fitness (ln)": -0.213},
      {"variant": "G6U", "yeast fitness (ln)": -0.0403},
      {"variant": "G6A C27U C46U C66A A69G A70G C71U", "yeast fitness (ln)": -0.221},
      {"variant": "G6A C27U C66U A69G A70U", "yeast fitness (ln)": -0.214},
      {"variant": "G6A C27U C66U A69G A70G", "yeast fitness (ln)": -0.368},
      {"variant": "G6A C27U A43C C46U C66U A69G C71U", "yeast fitness (ln)": -0.307},
      {"variant": "G6U A43C A70U", "yeast fitness (ln)": -0.164},
      {"variant": "G6U A43C A70G", "yeast fitness (ln)": -0.296}
    ]}
  ]
}
